Assay [1] can be described thus: Inhibition of [3H]epibatidine binding at the alpha beta nicotinic AChR in male rat cerebral cortex. The class given is tissue-based.
For assay [2], the species on record is Mus musculus. Nature of the assay: Compound was tested for inhibition of antinociceptive effect of nicotine in mice by hotplate assay; NA=Inactive. The class given is functional, organism-based. The gist of the method:
(§1)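 Antagonism was tested in male ICR mice given test agent sc, measuring blockade of nicotine-induced antinociception in tail-flick or hot-plate tests. Potency is expressed as AD50 in mg/kg with confidence limits.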

Assay [3] is filed under the species Mus musculus. Nature of the assay: Compound was tested for inhibition of antinociceptive effect of nicotine in mice by tail-flick assay; NA=Inactive. The class given is functional, organism-based. Put shortly:
as §1

Assay [4] deals with Mus musculus. As to the kind of experiment: Compound at 10 mg/Kg was tested for antinociception in mice by hotplate assay. The class given is functional. Put shortly: (§2)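 Male ICR mice were given test agent and assessed for antinociception by tail-flick or hot-plate. Results are expressed as ED50 in mg/kg with confidence limits, or as percent effect at a single stated mg/kg dose.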

Assay [5] deals with Mus musculus. As to the kind of experiment: Compound at 10 mg/Kg was tested for antinociception in mice by tail-flick assay. In kind it is functional. Put shortly: as §2
(In general: Thermal pain tests record how soon the animal reacts.)

For assay [6], the system named is Mus musculus. Nature of the assay: Compound at 10 mg/Kg was tested for hypothermia in mice. In kind it is functional. The gist of the method: (§3)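 Male ICR mice were dosed and body temperature or locomotor activity was recorded. Values are ED50 in mg/kg with confidence limits, or the effect (change in °C for temperature) at a single stated mg/kg dose.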
Assay [7] is filed under the species Mus musculus. As to the kind of experiment: Compound was tested to block the antinociceptive effect of nicotine in mice by hotplate assay. The class given is functional. The gist of the method: as §1
The species entered for assay [8] is Mus musculus. As to the kind of experiment: Compound was tested to block the antinociceptive effect of nicotine in mice by tail-flick assay. The class given is functional. The gist of the method:
as §1

Assay [9] deals with Mus musculus. Nature of the assay: Compound at 15 mg/Kg was tested for antinociception in mice by hotplate assay. In kind it is functional. Put shortly: as §2
For assay [10], the system named is Mus musculus. Nature of the assay: Compound at 15 mg/Kg was tested for antinociception in mice by tail-flick assay. The class given is functional. The gist of the method: as §2
Assay [11] is filed under the species Mus musculus. As to the kind of experiment: Effective dose for hypomotility in mice was determined. The class given is functional. Put shortly: as §3
For assay [12], the species on record is Mus musculus. Nature of the assay: Effective dose for antinociception in mice was determined by hotplate assay.
Assay [13] is filed under the species Mus musculus. As to the kind of experiment: Effective dose for antinociception in mice was determined by tail-flick assay.
The species named for assay [14] is Mus musculus. Nature of the assay: Effective dose for hypothermia in mice was determined.

The Ki is a dissociation constant, usually derived from enzyme kinetics or from competition with a known ligand. One may read the ED50 as the dose that gives a 50% effect, or the effect in half of the subjects.

SMILES strings stand for the structures. The source made the active and inactive calls. The rule behind the calls is not given here.

Consider `CN(C)c1ncc(C2CC3CCC2N3)cc1-c1ccccc1` (configuration not stated), for which the Ki in assay [1] was 57.5 nM.

As to `Nc1ncc(C2CC3CCC2N3)cc1-c1ccccc1` (configuration not stated), the AD50 entry in the assay listed under Mus musculus [2] and in the assay listed under Mus musculus [3] was “inactive” throughout. Further, the results for the Effect with Mus musculus [4] and in the assay on Mus musculus [5] were 15% and 2%, respectively. Also, the Temperature in the assay with Mus musculus [6] is -0.5 °C. Affinity in assay [1] was put at a Ki of 0.33 nM.

`Clc1ncc(C2CC3CCC2N3)cc1-c1ccccc1` (configuration not stated): the Ki in assay [1] stood at 0.021 nM.

In assay [1], `Nc1ccc(C2CC3CCC2N3)cn1` (configuration not stated) displayed an inhibitory constant (Ki) of 1.3 nM. This Ki is about 62-fold higher than that of the compound before.

`Fc1ccc(C2CC3CCC2N3)cn1` (configuration not stated) yielded a Ki in assay [1] of 0.027 nM.

Consider `Fc1ncc(C2CC3CCC2N3)cc1-c1ccccc1` (racemic), for which the AD50 in the assay listed under Mus musculus [7] was 1.2 mg/kg; in the assay listed under Mus musculus [8], 0.5 mg/kg. Also, the Effect in the assay with Mus musculus [9] is 4%; in the assay on Mus musculus [10], 3%. The ED50 in the assay listed under Mus musculus [11] was determined as 4.7 mg/kg. This compound also had a Temperature in the assay with Mus musculus [6] of -0.5 °C.

As to `Fc1ncc(C2CC3CCC2N3)cc1-c1ccccc1` (single isomer, unassigned; (+)), the AD50 in the assay listed under Mus musculus [7] is 2.4 mg/kg; in the assay listed under Mus musculus [8], 1 mg/kg. Moreover, the Effect came to 8% with Mus musculus [9] and 7% in the assay with Mus musculus [10]. For the same compound, in the assay on Mus musculus [6], the Temperature is -0.4 °C. In assay [1], affinity was put at a Ki of 0.24 nM.

Turning to `Fc1ncc(C2CC3CCC2N3)cc1-c1ccccc1` (stereo in doubt; (-)-5a), the AD50 was determined as 0.7 mg/kg in the assay listed under Mus musculus [7] and 0.08 mg/kg in the assay filed under Mus musculus [8]. Further, the Effect with Mus musculus [9] was 10%; in the assay on Mus musculus [10], 5%. This compound gave a Temperature in the assay with Mus musculus [6] of -0.8 °C. For the same compound, the Ki in [1] turned out to be 0.26 nM.

With `CN1CCC[C@H]1c1cccnc1` [NICOTINE], the ED50 in the assay listed under Mus musculus [12] came to 0.004 mg/kg; in the assay filed under Mus musculus [13], 0.006 mg/kg; in the assay filed under Mus musculus [11], 0.5 mg/kg; in the assay filed under Mus musculus [14], 0.004 mg/kg.

The values are drawn from ChEMBL document CHEMBL1134279, “Synthesis, nicotinic acetylcholine receptor binding, and antinociceptive properties of 2-exo-2-(2'-substituted-3'-phenyl-5'-pyridinyl)-7-azabicyclo[2.2.1]heptanes. Novel nicotinic antagonist” (J Med Chem, 2001).
